ChEMBL document CHEMBL3992520, “Development of the First Two-Pore Domain Potassium Channel TWIK-Related K+ Channel 1-Selective Agonist Possessing in Vivo Antinociceptive Activity” (J Med Chem, 2017)

Key:
[1] = molecular target: T1, Potassium channel subfamily K member 2 (Homo sapiens) (UniProt O95069); test: Agonist activity at human TREK1 expressed in HEK293 cells assessed as increase in K+ current at 100 uM measured at +60 mV by whole-cell patch clamp method relative to control; format: cell-based
T1 sequence (whole entry): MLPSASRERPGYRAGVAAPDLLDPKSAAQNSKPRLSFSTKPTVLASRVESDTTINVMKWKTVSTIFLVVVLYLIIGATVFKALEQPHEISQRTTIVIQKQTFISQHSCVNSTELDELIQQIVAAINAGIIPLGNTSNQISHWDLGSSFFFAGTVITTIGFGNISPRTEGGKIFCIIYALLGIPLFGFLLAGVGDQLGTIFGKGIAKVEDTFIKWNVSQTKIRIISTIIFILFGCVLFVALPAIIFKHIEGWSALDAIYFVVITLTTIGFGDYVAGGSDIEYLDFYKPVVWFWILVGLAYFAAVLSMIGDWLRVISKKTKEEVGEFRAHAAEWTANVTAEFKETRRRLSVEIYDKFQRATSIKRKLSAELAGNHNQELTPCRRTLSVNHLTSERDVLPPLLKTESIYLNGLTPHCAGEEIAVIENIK
Summary of the method: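 Human TREK-1 (kcnk2) in pIRES2-eGFP was stably expressed in HEK-293 cells under G418 selection, and cells were used 4–48 h after plating. Bath (mM): 140 NaCl, 10 TEA-Cl, 5 KCl, 3 MgCl2, 1 CaCl2, 10 HEPES, pH 7.4. Pipette (mM): 155 KCl, 3 MgCl2, 5 EGTA, 10 HEPES, pH 7.2. Holding was −80 mV, with a step to −100 mV then a 400 ms ramp to +60 mV every 5 s. Read-out was the ratio Imax/I0 taken from I/V curves. Stocks were 20 mM in DMSO.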

[2] = molecular target: T1, Potassium channel subfamily K member 2 (Homo sapiens); test: Agonist activity at human TREK1 expressed in xenopus oocytes assessed as increase in K+ current at 20 uM measured at 0 mV by double microelectrode method relative to control; format: cell-based
Mus musculus [3] = test: Antinociceptive activity in CD1 mouse assessed as inhibition of acetic acid-induced writhes at 10 mg/kg, sc pretreated for 15 mins followed by acetic acid challenge measured within 20 mins relative to control; format: functional
Summary of the method: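 Male CD1 mice (20-25 g), n=8 per group, dosed at 10 mg/kg s.c. or with vehicle (5% Tween 80 in 0.9% saline). Dosing was 15 min before i.p. 0.6% acetic acid (10 mL/kg). Abdominal writhes were counted for 20 min. Effect = (mean control writhes − mean test writhes)/mean control writhes ×100.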

Liver [4] = test: Drug level in rat liver microsomes treated with at 40 mM (E)-ethyl 2-cyano-3-(1H-indol-2-yl)acrylate measured after 24 hrs by HPLC analysis; format: ADME, microsome; settings: 40000 µM
Summary of the method: (§1)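 Incubation mix: rat liver microsomes (20 mg/mL stock), phosphate buffer pH 7.4 and NADPH (40 mM stock). Drug was added from a 40 mM DMSO stock. Samples were vortexed and incubated at 37 °C with stirring.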

[5] = molecular target: Potassium channel subfamily K member 9 (Homo sapiens) (UniProt Q9NPC2); test: Agonist activity at TASK3 (unknown origin) expressed in HEK293 cells assessed as increase in K+ current at 100 uM measured at +60 mV by whole-cell patch clamp method relative to control; format: cell-based
Chain of Potassium channel subfamily K member 9 (Homo sapiens) (Q9NPC2 whole entry): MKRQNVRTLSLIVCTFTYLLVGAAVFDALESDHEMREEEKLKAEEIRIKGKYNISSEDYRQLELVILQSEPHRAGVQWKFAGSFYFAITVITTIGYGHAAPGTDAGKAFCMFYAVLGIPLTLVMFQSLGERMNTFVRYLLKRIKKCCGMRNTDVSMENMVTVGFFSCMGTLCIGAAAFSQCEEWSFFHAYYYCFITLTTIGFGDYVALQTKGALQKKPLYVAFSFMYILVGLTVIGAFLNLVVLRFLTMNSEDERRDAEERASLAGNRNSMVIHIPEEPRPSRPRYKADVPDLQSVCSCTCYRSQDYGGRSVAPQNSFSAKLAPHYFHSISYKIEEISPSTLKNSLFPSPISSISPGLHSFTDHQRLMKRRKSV

[6] = molecular target: T2, Potassium channel subfamily K member 4 (Homo sapiens) (UniProt Q9NYG8); test: Agonist activity at TRAAK (unknown origin) expressed in HEK293 cells assessed as increase in K+ current at 100 uM measured at +60 mV by whole-cell patch clamp method relative to control; format: cell-based
T2 sequence (whole entry): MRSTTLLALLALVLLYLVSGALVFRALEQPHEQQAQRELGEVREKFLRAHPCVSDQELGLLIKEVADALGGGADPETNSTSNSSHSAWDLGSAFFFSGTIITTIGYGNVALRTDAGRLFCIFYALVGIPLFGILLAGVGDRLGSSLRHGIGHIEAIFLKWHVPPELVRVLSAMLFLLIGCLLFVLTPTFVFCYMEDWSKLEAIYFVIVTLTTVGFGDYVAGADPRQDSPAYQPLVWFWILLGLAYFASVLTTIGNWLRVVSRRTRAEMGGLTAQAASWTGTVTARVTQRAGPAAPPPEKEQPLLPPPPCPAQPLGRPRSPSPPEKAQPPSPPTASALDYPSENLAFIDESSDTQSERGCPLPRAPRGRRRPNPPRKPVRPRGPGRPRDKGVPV

Mus musculus [7] = test: Antinociceptive activity in CD1 mouse assessed as increase in thermal-stimulus induced paw withdrawal latency at 60 mg/kg, sc measured after 30 mins by hot plate method relative to control; format: functional
Summary of the method: (§2)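 Male CD1 mice (20-25 g), n=8 per group, given 60 mg/kg s.c. After 5 min acclimatization on a plate at room temperature, mice were placed on a 52 °C hotplate. Latency to forepaw or hindpaw licking or hindpaw flicking was recorded, with a 30 s cut-off. Latency was taken after two consecutive stable baselines, then 30 and 45 min post-dose. Effect = (postdrug − predrug latency)/predrug latency ×100.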

Mus musculus [8] = test: Antinociceptive activity in CD1 mouse assessed as increase in thermal-stimulus induced paw withdrawal latency at 60 mg/kg, sc measured after 45 mins by hot plate method relative to control; format: functional; summary of the method: as §2
Mus musculus [9] = test: Antinociceptive activity in wild-type C57Bl/6J mouse assessed as increase in thermal-stimulus induced paw withdrawal latency at 60 mg/kg, sc measured after 30 mins by hot plate method relative to control; format: functional
Summary of the method: (§3)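 TREK-1−/− and wild-type C57Bl/6J littermates came from heterozygous crosses, n=7. Dose was 60 mg/kg s.c. The 52 °C hotplate measured paw-lick latency, 30 s cut-off, with baseline from two stable pre-dose latencies.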

Mus musculus [10] = test: Antinociceptive activity in wild-type C57Bl/6J mouse assessed as increase in thermal-stimulus induced paw withdrawal latency at 60 mg/kg, sc measured after 45 mins by hot plate method relative to control; format: functional; summary of the method: as §3
Mus musculus [11] = test: Antinociceptive activity in TREK1 deficient C57Bl/6J mouse assessed as increase in thermal-stimulus induced paw withdrawal latency at 60 mg/kg, sc measured after 30 mins by hot plate method relative to control; format: functional; summary of the method: as §3
Mus musculus [12] = test: Antinociceptive activity in TREK1 deficient C57Bl/6J mouse assessed as increase in thermal-stimulus induced paw withdrawal latency at 60 mg/kg, sc measured after 45 mins by hot plate method relative to control; format: functional; summary of the method: as §3
Mus musculus [13] = test: In vivo activation of TREK1 in C57Bl/6J mouse assessed as increase in thermal-stimulus induced paw withdrawal latency at 60 mg/kg, sc measured after 30 mins by hot plate method relative to control; format: functional; summary of the method: as §3
Mus musculus [14] = test: In vivo activation of TREK1 in C57Bl/6J mouse assessed as increase in thermal-stimulus induced paw withdrawal latency at 60 mg/kg, sc measured after 45 mins by hot plate method relative to control; format: functional; summary of the method: as §3
[15] = molecular target: T3, Potassium channel subfamily K member 10 (Homo sapiens) (UniProt P57789); test: Agonist activity at TREK-2 (unknown origin) expressed in HEK293 cells assessed as increase in K+ current at 100 uM measured at +60 mV by whole-cell patch clamp method relative to control; format: cell-based
T3 sequence (whole entry): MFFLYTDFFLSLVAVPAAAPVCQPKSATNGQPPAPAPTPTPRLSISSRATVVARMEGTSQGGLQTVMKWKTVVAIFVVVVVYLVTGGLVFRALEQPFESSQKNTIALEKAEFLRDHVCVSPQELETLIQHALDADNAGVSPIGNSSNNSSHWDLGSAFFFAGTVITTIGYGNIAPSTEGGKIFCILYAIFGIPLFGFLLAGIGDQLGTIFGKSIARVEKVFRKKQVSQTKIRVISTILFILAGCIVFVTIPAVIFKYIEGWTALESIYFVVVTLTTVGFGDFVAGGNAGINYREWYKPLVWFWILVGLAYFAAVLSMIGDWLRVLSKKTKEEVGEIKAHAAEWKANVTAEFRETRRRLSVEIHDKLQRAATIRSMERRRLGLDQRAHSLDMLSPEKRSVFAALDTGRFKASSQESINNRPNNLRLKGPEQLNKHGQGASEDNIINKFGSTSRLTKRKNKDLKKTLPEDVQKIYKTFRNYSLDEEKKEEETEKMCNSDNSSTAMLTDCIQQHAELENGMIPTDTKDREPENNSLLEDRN

Liver [16] = test: Drug level in rat liver microsomes treated with at 40 mM (E)-ethyl 2-cyano-3-(furan-3-yl)acrylate measured after 24 hrs by HPLC analysis; format: ADME, microsome; settings: 40000 µM; summary of the method: as §1

For N#C/C(=C\c1cc2ccccc2[nH]1)C(=O)O, the fold change (FC) [1] was 1.18, the fold change (FC) [2] was 2.44 and the inhibition in vivo at 10 mg/kg (Mus musculus [3]) was 25.8%. For the same compound, the Drug metabolism (Liver [4]) was “Metabolite_Detected”.

In the case of N#C/C(=C\c1ccoc1)C(=O)O, the fold change (FC) [5] is reported as 1, the fold change (FC) [6] is reported as 1.1 and the fold change (FC) [1] is reported as 4.53. The fold change (FC) [2] was 1.43, the inhibition in vivo at 10 mg/kg (Mus musculus [3]) was 30.7% and the Activity (Mus musculus [7]) was 56.4%. It also gave an Activity (Mus musculus [8]) of 119.5%, an Activity (Mus musculus [9]) of 121.2% and an Activity (Mus musculus [10]) of 93.5%. It also gave an Activity (Mus musculus [11]) of 78.1%, an Activity (Mus musculus [12]) of 75.4% and an Activity (Mus musculus [13]) of 36.6%. For the same compound, the Activity (Mus musculus [14]) was 19%, the fold change (FC) [15] was 1.8 and the Drug metabolism (Liver [16]) was “Metabolite_Detected”.
